This is one part of a sample in which hits are shown more often than they occur.
FXN GAA850 act: increases GAA850 frataxin promoter reporter activity; HEK293 lucGAA850 FXN promoter luciferase reporter, 24 h; percent of 10 µM SAHA response; activation, % at 6 µM; 360,000 compounds, 0.56% hits;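 active means activation above the average of all compounds screened plus 3 SD, cutoff fixed separately per campaign, cut at about 7.5% in these data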
UPR CHOP act: apoptotic UPR (CHOP) activation; CHO-CHOP luciferase reporter, luminescence; percent of tunicamycin response over DMSO baseline; activation, % at 10 µM; 330,000 compounds, 0.34% hits;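 active means at 10 µM dose, activation of 40% or more, normalized to positive control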
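Evaluation: % reporter activation, DMSO baseline versus tunicamycin full activation; System: CHO-CHOP luciferase reporter cell line; Input: 500 cells/well; Incubation: 6 h compound treatment, 37 °C; Measured by: Steady-Glo luciferase luminescence; Dosing: one dose, 10 µM in 0.5% DMSO; Buffer or medium: F12 medium, 10% FBS; Benchmarks: positive tunicamycin 10 µg/mL, negative DMSO alone.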
CHOP inhibitor: inhibitors of CHOP induction in ER stress response. CHO-K1 CHOP-promoter luciferase, tunicamycin-induced, 15-18 h. 220,000 compounds, 3.8% hits. inhibition, % at 10 µM;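 active means compounds that reduced the stress-induced luciferase reporter signal by more than about 70% of percent inhibition, limit read from the data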
UPR XBP1 act: activators of adaptive arm of unfolded protein response (XBP1) | activation, % at 20 µM | 330,000 compounds, 0.33% hits | AID 463104 | CHO-XBP1 luciferase reporter, IRE1-XBP1 UPR activation, luminescence; percent of tunicamycin response, DMSO as zero;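 active means versus positive control, 20 µM dose yields 30% or more activation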
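Material: IRE1-XBP1 luciferase reporter CHO line / Quantity: one thousand reporter cells per well / Buffer or medium: F12 with 10% serum / Compound: 20 µM single concentration, DMSO 1% / Times: 6 h treatment, 37 °C / Detection: Steady-Glo luciferase glow luminescence, 10 min after reagent addition / Benchmarks: tunicamycin high, DMSO low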
CHOP inh conf: confirmation of CHOP induction inhibitors | shares compounds with CHOP inhibitor | CHO-CHOP promoter luciferase reporter, tunicamycin-induced, luminescence | inhibition, % at 10 µM | 2,100 compounds, 45% hits;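 active means mean of three repeat readings of reporter signal inhibition above a set limit, cut at about 70% in these data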
Each line names hits and unclear results; the compound was inactive in the other large screens (follow-up assays come after a bar, where shown).

Cn1c(SCc2cccnc2)nc2c(c1=O)SCC2	none
COCCn1c(SCC(=O)Nc2cccc(NC(C)=O)c2)nc2c([nH]c3ccccc32)c1=O	none (no result: CHOP inhibitor)
Cc1ccc(C(=O)Nc2nc3ccccc3c(=O)s2)cc1	CHOP inhibitor 102 | CHOP inh conf inactive
CNc1cc(-n2nc(C)cc2-c2ccccc2)ncn1	none
COc1ccc(NC(=O)C2Cc3c(-c4cccc(F)c4)ccnc3O2)cn1 (configuration not stated)	none (no result: UPR CHOP act, CHOP inhibitor, UPR XBP1 act)
Brc1cc2c(cc1Br)OCCOCCOCCOCCO2	none
COc1ccc(/C=C2/C(=O)ON=C2c2ccccc2)cc1OC	CHOP inhibitor 105 | CHOP inh conf 104
COC(=O)/C(=C(/F)Sc1cc(C)c(O)c(C)c1)C(F)(F)F	CHOP inhibitor 98 | CHOP inh conf 118
O=[N+]([O-])c1cccnc1N1CCC(c2cc(-c3cccc(C(F)(F)F)c3)n[nH]2)CC1	CHOP inhibitor 103 | CHOP inh conf inactive
CC(=C1SC(=S)NC1=O)c1ccccc1	none (no result: UPR CHOP act, CHOP inhibitor, UPR XBP1 act)
Cc1ccc(NC(=O)/C(=C\c2ccc([N+](=O)[O-])cc2)NC(=O)c2ccccc2)cc1	CHOP inhibitor 98.1 | CHOP inh conf inactive
Cc1ccc(-c2cn3cccnc3n2)cc1NC(=O)c1ccc(Br)o1	none
CC1=CC(C)(C)n2c(O)c(N=N)c3c(C)c(C)cc1c32	CHOP inhibitor 98 | CHOP inh conf inactive
COc1ccc(OC)c(/C(O)=C/C(=O)C(=O)Nc2cc(C)cc(C)c2)c1	CHOP inhibitor 105 | CHOP inh conf inactive
S=C(Nc1ccccc1)Nc1cc(Cl)ccc1Oc1ccccc1	CHOP inhibitor 102 | CHOP inh conf inactive
C=CCn1c(SCC(=O)c2[nH]c(C)c(C(=O)OC)c2C)nc2scc(-c3ccc(OC)c(OC)c3)c2c1=O	CHOP inhibitor 102 (no result: UPR CHOP act, UPR XBP1 act) | CHOP inh conf 120
Oc1ccc(/C=N/Nc2nc(-c3ccc(Cl)cc3)cc(C(F)(F)F)n2)cc1	CHOP inhibitor 102.3 | CHOP inh conf 98.1
CCN(CC)c1ccc(/C=N/NC(=S)NCc2ccccc2)c(O)c1	CHOP inhibitor 100 | CHOP inh conf inactive
C[C@@H]1CN([C@@H](C)CO)S(=O)(=O)c2ccc(-c3ccccc3)cc2O[C@@H]1CN(C)Cc1ccccc1C(=O)O	none (no result: UPR CHOP act, CHOP inhibitor, UPR XBP1 act)
OC1(c2cccc(C(F)(F)F)c2)CCN(c2ncnc3c2[nH]c2ccc(F)cc23)CC1	none (no result: UPR CHOP act, CHOP inhibitor, UPR XBP1 act) | CHOP inh conf 102
N=C(N)c1ccc(OCCCCCOc2ccc(C(=N)N)cc2)cc1 (tested in a mixture with another compound)	none (no result: FXN GAA850 act, UPR CHOP act, UPR XBP1 act)
CCCCCc1c(C)nc(Nc2ccccc2)[nH]c1=O	CHOP inhibitor 104 | CHOP inh conf 86
Cc1cccc(NC2=C/C(=N/S(=O)(=O)c3cccs3)c3ccccc3C2=O)c1	CHOP inhibitor 106 (no result: UPR CHOP act, UPR XBP1 act) | CHOP inh conf 114
C/C=C/Cn1c(SCCCc2ccccc2)nc2c1c(=O)[nH]c(=O)n2C	CHOP inhibitor 103 | CHOP inh conf 103
Oc1ccc(Br)cc1-c1cc(-c2ccc(Cl)cc2)n[nH]1	CHOP inhibitor 104 | CHOP inh conf inactive
CCCS(=O)(=O)NC(=O)C1(C)CCCN(C(=O)C(C)(C)Oc2ccc(Cl)cc2)C1 (configuration not stated)	none (no result: UPR CHOP act, CHOP inhibitor, UPR XBP1 act)
O=C1C(Nc2ccc(O)cc2)=C/C(=N/S(=O)(=O)c2cccs2)c2ccccc21	CHOP inhibitor 108 (no result: UPR CHOP act, UPR XBP1 act) | CHOP inh conf 110
CC(C)NC(=S)N(C)C1(c2ccccc2Cl)CCCCC1=O (configuration not stated)	none
C=CCNc1nc(Nc2ccc([N+](=O)[O-])cc2)nc(OC)n1	none
C=CCN(c1nc(C)c(Br)c(OC)n1)S(=O)(=O)c1ccc(C)cc1	none (no result: CHOP inhibitor)
COC(=O)c1ccc2c(=O)n(CCO)c(=S)[nH]c2c1	none
COc1ccc(C(=O)/C=C/C(=O)N(CC(=O)NC2CCCCC2)Cc2ccc(F)cc2)c(O)c1	CHOP inhibitor 108 (no result: UPR CHOP act, UPR XBP1 act) | CHOP inh conf 140
CN(C(=O)CCl)C1CCCc2ccccc21 (configuration not stated)	CHOP inhibitor 105.9 (no result: UPR CHOP act, UPR XBP1 act) | CHOP inh conf 80.2
Cc1cc(C)n2nc(CNS(=O)(=O)c3ccc(C(C)(C)C)cc3)nc2n1	none (no result: UPR CHOP act, CHOP inhibitor, UPR XBP1 act)
Cc1cc(=O)n2c3c(sc2n1)C(=O)N(Cc1ccccc1)C3=O	CHOP inhibitor 105 (no result: FXN GAA850 act) | CHOP inh conf inactive
COc1cccc(C=NNc2nc3ccccc3s2)c1OC	none (no result: UPR CHOP act, CHOP inhibitor, UPR XBP1 act)
O=C(/C=C/c1ccccc1)Nc1cccc(C(=O)NCCCCc2ccccc2)c1	none (no result: UPR CHOP act, CHOP inhibitor, UPR XBP1 act)
O=C1CC(C(=O)Nc2ccc(Cl)c(Cl)c2)S/C(=N\N=C\c2ccco2)N1 (configuration not stated)	CHOP inhibitor 100 | CHOP inh conf inactive
O=C(CCl)Nc1cn(-c2ccccc2)nc1-c1ccccc1	CHOP inhibitor 107 | CHOP inh conf 106
O=C(Nc1ccc(F)c(Cl)c1)Nc1nnc([C@@H]2O[C@H](CO)[C@@H](O)[C@H]2O)s1	none (no result: UPR CHOP act, CHOP inhibitor, UPR XBP1 act)
COc1ccc(-c2cnc(SCC(=O)Nc3ccc4c(c3)OCO4)n2Cc2ccco2)cc1	none
Cc1cccc(NC(=O)CCS(=O)(=O)c2ccc3nc(C)sc3c2)c1	none (no result: UPR CHOP act, CHOP inhibitor, UPR XBP1 act)
CC(C)(C)C1CCc2onc(C(=O)Nc3cccc(O)c3)c2C1 (configuration not stated)	CHOP inhibitor 109 | CHOP inh conf inactive
N#Cc1c(-c2cccc(Br)c2)cc(-c2cccnc2)nc1N	CHOP inhibitor 104 | CHOP inh conf inactive
O=S1(=O)c2ccccc2N=NN1Cc1ccc(Cl)cc1	CHOP inhibitor 109 | CHOP inh conf inactive
O=C(Nc1ccc(-c2nc3ccccc3[nH]2)cc1)c1ccc2c(c1)OCO2	CHOP inhibitor 104.7 | CHOP inh conf inactive
CCOC(=O)C(C)Oc1cccc2c(=O)n(CC(=O)Nc3ccc(OCC)cc3)ccc12 (configuration not stated)	CHOP inhibitor 106 | CHOP inh conf inactive
COc1cc(/C=C(\C#N)C(=O)N2CCc3ccccc32)ccc1O	none
Cc1cccc(NC(=O)NNC(=O)c2cc(-c3ccccc3Cl)nc3ccccc23)c1	none
O=S(=O)(Nc1cccc2c1CCCC2)c1cccc(C(F)(F)F)c1	CHOP inhibitor 107 | CHOP inh conf 120
O=C(N/N=C/c1ccc([N+](=O)[O-])o1)C1CCCC1	none (no result: CHOP inhibitor)
O=C(CSc1ccc(C(F)(F)F)cc1[N+](=O)[O-])Nc1ccccc1	CHOP inhibitor 97 | CHOP inh conf inactive
C=CS(=O)(=O)c1ccc(Oc2ccc(S(=O)(=O)C=C)cc2)cc1	none (no result: CHOP inhibitor) | CHOP inh conf 120
CCOC(=O)c1csc(NC(=O)Nc2cccc(Cl)c2)n1	CHOP inhibitor 98 | CHOP inh conf inactive
O=C(CSc1nc2ccsc2c(=O)n1CC1CCC(C(=O)O)CC1)c1ccc(Cl)cc1 (configuration not stated)	CHOP inhibitor 102 | CHOP inh conf inactive

High-throughput results (PubChem)
